Measurements: ChEMBL document CHEMBL1212766, “Dose escalation study of the safety, tolerability, and pharmacokinetics of nemonoxacin (TG-873870), a novel potent broad-spectrum nonfluorinated quinolone, in healthy volunteers” (Antimicrob Agents Chemother, 2010)
≈ marks a conversion by molar mass, not a printed value.

Tests used:
Homo sapiens [1] = experiment: Toxicity in healthy human assessed as occurrence of ear pain at 250 […], po; type: organism-based; parameters: route oral; settings: in vivo
Homo sapiens [2] = experiment: Terminal volume of distribution in healthy human at 25 mg, po administered as single dose; settings: in vivo
Homo sapiens [3] = experiment: Toxicity in healthy human assessed as occurrence of pruritus at 500 […], po; type: organism-based; parameters: route oral; settings: in vivo
Streptococcus pneumoniae [4] = experiment: Ratio of fCmax to MIC90 for penicillin-intermediate Streptococcus pneumoniae; type: functional
Method in brief: (§1)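 Fasted healthy adults got a single oral 500 mg dose with 240 ml water. Plasma was sampled predose to 96 h and assayed by LC-MS/MS (5–5,000 ng/ml). Cmax was read from individual profiles, and AUC0-∞ came from linear trapezoid plus extrapolation. Free fraction was measured by ultrafiltration (30,000 MWCO) of 0.5 and 6 h plasma. Free exposure was divided by the isolate MIC90.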

[5] = Renal clearance in healthy human at 250 mg, po administered as single dose; settings: in vivo, read-out: CL_renal (converted)
Homo sapiens [6] = experiment: Terminal volume of distribution in healthy human at 1500 mg, po administered as single dose; settings: in vivo
Streptococcus pneumoniae [7] = experiment: Antimicrobial activity against penicillin-sensitive Streptococcus pneumoniae; type: functional
[8] = Cmax in healthy human at 1500 mg, po administered as single dose; settings: in vivo
[9] = Renal clearance in healthy human at 25 mg, po administered as single dose; settings: in vivo, read-out: CL_renal (converted)
Homo sapiens [10] = experiment: Clearance in healthy human at 50 […], po administered as single dose; type: ADME, organism-based; parameters: route oral; settings: in vivo
Method in brief: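 Randomized, double-blind, placebo-controlled single ascending oral dose in fasted healthy subjects (six on drug per cohort, with 240 ml water). Plasma sampled predose through 96 h and assayed by validated LC-MS/MS over 5–5,000 ng/ml. Oral clearance (CL_o) came from noncompartmental analysis, with AUC_0-∞ from linear trapezoids plus C_last/λz. Values are means (SD).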

Staphylococcus aureus [11] = experiment: Ratio of fAUC to MIC90 for methicillin-sensitive Staphylococcus aureus; type: functional; method in brief: as §1
Homo sapiens [12] = experiment: Toxicity in healthy human assessed as occurrence of abdominal pain at 1500 […], po; type: organism-based, Abdomen; parameters: route oral; settings: in vivo
Method in brief: (§2)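 Double-blind, placebo-controlled single ascending oral dose; two placebo and six active subjects per cohort. Adverse events were recorded throughout the dosing period and at follow-up, with confinement to 96 h after dosing. Results are reported as number and percentage of subjects with the event (n/N × 100).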

Homo sapiens [13] = experiment: Terminal volume of distribution in healthy human at 500 mg, po administered as single dose; settings: in vivo
Homo sapiens [14] = experiment: Toxicity in healthy human assessed as occurrence of headache at 25 […], po; type: organism-based; parameters: route oral; settings: in vivo
[15] = Tmax in healthy human at 50 mg, po administered as single dose; settings: in vivo
Homo sapiens [16] = experiment: AUC (0 to infinity) in healthy human at 1000 mg, po administered as single dose; settings: in vivo
Streptococcus pneumoniae [17] = experiment: Ratio of fCmax to MIC90 for penicillin-sensitive Streptococcus pneumoniae; type: functional; method in brief: as §1
[18] = Renal clearance in healthy human at 1000 […], po administered as single dose; type: ADME, organism-based, Kidney; parameters: route oral; settings: in vivo, read-out: CL_renal (converted)
Method in brief: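 Renal clearance (CL_r) came from noncompartmental analysis of plasma drawn through 96 h and urine collected over fixed intervals to 96 h. Subjects were fasted healthy volunteers, six per dose cohort, given one oral dose with 240 ml water. Plasma and urine were assayed by LC-MS/MS after solid-phase extraction, with urine LLOQ 200 ng/ml. Values are means (SD).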

Homo sapiens [19] = experiment: Clearance in healthy human at 250 mg, po administered as single dose; settings: in vivo
[20] = Tmax in healthy human at 1000 mg/kg, po administered as single dose; type: ADME, organism-based; parameters: route oral; settings: in vivo
Method in brief: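 Tmax was read by visual inspection of individual plasma concentration–time profiles. Plasma was sampled at 0.5-h steps early on and then out to 96 h, and assayed by LC-MS/MS. Subjects were fasted healthy volunteers, six per cohort, given one oral dose with 240 ml water. Values are means (SD).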

Streptococcus pneumoniae [21] = experiment: Ratio of fCmax to MIC90 for ciprofloxacin-resistant Streptococcus pneumoniae; type: functional; method in brief: as §1
Homo sapiens [22] = experiment: Toxicity in healthy human assessed as occurrence of headache at 50 […], po; type: organism-based; parameters: route oral; settings: in vivo
Homo sapiens [23] = experiment: Toxicity in healthy human assessed as occurrence of erythema at 250 […], po; type: organism-based; parameters: route oral; settings: in vivo
Homo sapiens [24] = experiment: AUC (0 to infinity) in healthy human at 25 […], po administered as single dose; type: ADME, organism-based, Plasma; parameters: time infinity, route oral; settings: in vivo
[25] = Terminal phase elimination half-life in healthy human at 1500 mg, po administered single dose; settings: in vivo
Homo sapiens [26] = experiment: Toxicity in healthy human assessed as occurrence of pruritus at 1000 […], po; type: organism-based; parameters: route oral; settings: in vivo
[27] = Clearance in healthy human assessed as recovery of unchanged drug in urine at 250 […], po administered as single dose; type: ADME, organism-based; parameters: route oral; settings: read-out: Recovered in urine
Method in brief: (§3)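 Healthy volunteers, six on drug per cohort, fasted 10 h and given one oral dose with 240 ml water, then fasted 4 h more. Urine was pooled over intervals from 0-2 to 72-96 h and stored at about −70°C. Drug was measured by solid-phase extraction and LC-MS/MS (LLOQ 200 ng/ml), giving the percent of dose recovered unchanged. Values are means (SD).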

Streptococcus pneumoniae [28] = experiment: Ratio of fAUC to MIC90 for penicillin-resistant Streptococcus pneumoniae; type: functional; method in brief: as §1
[29] = Clearance in healthy human assessed as recovery of unchanged drug in urine at 1500 […], po administered as single dose; type: ADME, organism-based; parameters: route oral; settings: read-out: Recovered in urine; method in brief: as §3
Homo sapiens [30] = experiment: Toxicity in healthy human assessed as occurrence of pruritus at 25 […], po; type: organism-based; parameters: route oral; settings: in vivo
Staphylococcus aureus [31] = experiment: Antimicrobial activity against methicillin-sensitive Staphylococcus aureus; type: functional
[32] = Tmax in healthy human at 25 mg, po administered as single dose; settings: in vivo
Homo sapiens [33] = experiment: Toxicity in healthy human assessed as occurrence of ear pain at 500 […], po; type: organism-based; parameters: route oral; settings: in vivo
Homo sapiens [34] = experiment: Toxicity in healthy human assessed as occurrence of nausea at 50 […], po; type: organism-based; parameters: route oral; settings: in vivo
Homo sapiens [35] = experiment: Toxicity in healthy human assessed as occurrence of erythema at 125 […], po; type: organism-based; parameters: route oral; settings: in vivo
Homo sapiens [36] = experiment: Toxicity in healthy human assessed as occurrence of headache at 1000 […], po; type: organism-based; parameters: route oral; settings: in vivo
Streptococcus pneumoniae [37] = experiment: Ratio of fAUC to MIC90 for penicillin-intermediate Streptococcus pneumoniae; type: functional; method in brief: as §1
Homo sapiens [38] = experiment: Toxicity in healthy human assessed as occurrence of oral hypoesthesia at 50 […], po; type: organism-based; parameters: route oral; settings: in vivo
[39] = Clearance in healthy human assessed as recovery of unchanged drug in urine at 1000 […], po administered as single dose; type: ADME, organism-based; parameters: route oral; settings: read-out: Recovered in urine; method in brief: as §3
Homo sapiens [40] = experiment: Toxicity in healthy human assessed as occurrence of abdominal pain at 250 […], po; type: organism-based, Abdomen; parameters: route oral; settings: in vivo; method in brief: as §2

COc1c(N2C[C@@H](C)C[C@H](N)C2)ccc2c(=O)c(C(=O)O)cn(C3CC3)c12 [NEMONOXACIN]
Activity (Homo sapiens [1]): 0%
Vbeta (Homo sapiens [2]): 4.21 L/kg
Activity (Homo sapiens [3]): 0%
Ratio (Streptococcus pneumoniae [4]): 191
CL renal [5]: 1.83 mL/min/kg
Vbeta (Homo sapiens [6]): 3.42 L/kg
MIC90 (Streptococcus pneumoniae [7]): 0.015 µg/mL (≈ 0.0404 µM)
Cmax [8]: 12100 ng/mL
CL renal [9]: 3 mL/min/kg
CL (Homo sapiens [10]): 3.83 mL/min/kg
Ratio (Staphylococcus aureus [11]): 227
Activity (Homo sapiens [12]): 17%
Vbeta (Homo sapiens [13]): 4.25 L/kg
Activity (Homo sapiens [14]): 0%
Tmax [15]: 1.08 h
AUC (Homo sapiens [16]): 63310 ng·h/mL
Ratio (Streptococcus pneumoniae [17]): 191
CL renal [18]: 1.4 mL/min/kg
CL (Homo sapiens [19]): 4 mL/min/kg
Tmax [20]: 1.67 h
Ratio (Streptococcus pneumoniae [21]): 24
Activity (Homo sapiens [22]): 0%
Activity (Homo sapiens [23]): 0%
AUC (Homo sapiens [24]): 1190 ng·h/mL
half-life [25]: 13 h
Activity (Homo sapiens [26]): 17%
dose excreted [27]: 44.9%
Ratio (Streptococcus pneumoniae [28]): 906
dose excreted [29]: 37.6%
Activity (Homo sapiens [30]): 0%
MIC90 (Staphylococcus aureus [31]): 0.12 µg/mL (≈ 0.323 µM)
Tmax [32]: 0.92 h
Activity (Homo sapiens [33]): 0%
Activity (Homo sapiens [34]): 0%
Activity (Homo sapiens [35]): 0%
Activity (Homo sapiens [36]): 17%
Ratio (Streptococcus pneumoniae [37]): 1812
Activity (Homo sapiens [38]): 0%
dose excreted [39]: 36.5%
Activity (Homo sapiens [40]): 0%
